ChEMBL document CHEMBL5370536, “Design, synthesis, and biological activity of dual monoamine oxidase A and heat shock protein 90 inhibitors, N-Methylpropargylamine-conjugated 4-isopropylresorcinol for glioblastoma” (Eur J Med Chem, 2023)
Calls of active or inactive are those of the source. The calls are words filed in the database; no cut-off is given here.

Experiments:
[1] = Antiproliferative activity against human patient-derived TMZ-resistant GBM cells with MGMT negative P3R cell assessed as inhibition of cell growth measured after 72 hrs by CCK8 method; assay type: functional, cell-based
Summary of the method: (§1)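 Cell lines from ATCC or from patient surgical specimens (P1S, P3, P3R), kept in DMEM with 10% FBS and 1% penicillin/streptomycin at 37°C, 5% CO₂. P3R medium also held 50 μM TMZ. Cells were seeded at 2×10³/well 24 h before compound, then exposed 72 h.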

U-251 [2] = test: Growth inhibition of human U-251 cells incubated for 48 hrs by SRB assay; assay type: functional
Summary of the method: (§2)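 NCI-60 panel screen: cells seeded at 5000 to 40000 per well according to doubling time, 24 h before drug addition at various concentrations. A time-zero plate was TCA-fixed at drug addition. After 48 h drug exposure, growth was read by sulforhodamine B staining. Percent growth = [(Ti − Tz)/(C − Tz)] × 100, and GI50 is the concentration at which this equals 50.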

T98G = test: Antiproliferative activity against human T98G cells assessed as inhibition of cell growth measured after 72 hrs by CCK8 method; assay type: functional, cell-based; summary of the method: as §1
[3] = Antiproliferative activity against human patient-derived, TMZ-resistant and concurrent chemo-radiotherapy (CCRT)-resistant P1S cell assessed as inhibition of cell growth measured after 72 hrs by CCK8 method; assay type: functional, cell-based; summary of the method: as §1
[4] = molecular target: T1, Amine oxidase [flavin-containing] A (Mus musculus, UniProt Q64133); test: Inhibition of MAO A in mouse GL26 cells preincubated for 20 mins followed by 14C-labeled 5-hydroxytryptamine addition and measured after 20 mins by scintillation counter analysis; assay type: cell-based
T1 sequence (Q64133 whole entry): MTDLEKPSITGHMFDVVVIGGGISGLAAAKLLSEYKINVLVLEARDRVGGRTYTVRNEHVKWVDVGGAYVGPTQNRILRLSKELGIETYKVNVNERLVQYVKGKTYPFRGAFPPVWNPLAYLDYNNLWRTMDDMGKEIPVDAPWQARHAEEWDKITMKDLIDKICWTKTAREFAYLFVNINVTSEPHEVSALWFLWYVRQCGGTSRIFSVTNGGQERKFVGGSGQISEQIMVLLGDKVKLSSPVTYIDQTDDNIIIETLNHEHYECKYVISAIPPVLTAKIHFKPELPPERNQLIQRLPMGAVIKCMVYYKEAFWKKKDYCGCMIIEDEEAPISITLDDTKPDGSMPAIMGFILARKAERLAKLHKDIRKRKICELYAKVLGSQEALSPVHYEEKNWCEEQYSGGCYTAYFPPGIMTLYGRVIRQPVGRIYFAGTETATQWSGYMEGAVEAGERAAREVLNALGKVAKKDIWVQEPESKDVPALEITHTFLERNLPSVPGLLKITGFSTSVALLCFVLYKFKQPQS

SF-268 = test: Growth inhibition of human SF-268 cells incubated for 48 hrs by SRB assay; assay type: functional; summary of the method: as §2
K562 = test: Growth inhibition of human K562 cells incubated for 48 hrs by SRB assay; assay type: functional; summary of the method: as §2
[5] = Antitumor activity against mouse GL26 cells xenografted in C57BL/6J mouse model assessed as tumor growth inhibition at 25 mg/kg, ip administered daily for 3 days followed by every 3 days for 14 days by caliper method relative to control; assay type: functional; details: GL26, 336 h, time 14 day, read-out: TGI
Summary of the method: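 Male C57BL/6J mice aged 8-9 weeks received 2 × 10⁵ GL26 cells subcutaneously in the lower back. From day 9 after implantation, once tumours were palpable, 25 mg/kg was given i.p. daily for 3 days and then every 3 days over 14 days. Caliper volume was length × width² ÷ 2. TGI% was taken relative to the mean tumour size of the vehicle group.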

SF-295 = test: Growth inhibition of human SF-295 cells incubated for 48 hrs by SRB assay; assay type: functional; summary of the method: as §2
LN-229 = test: Antiproliferative activity against human LN-229 cells assessed as inhibition of cell growth measured after 72 hrs by CCK8 method; assay type: functional, cell-based; details: LN-229, 72 h; summary of the method: as §1
[6] = Antiproliferative activity against human patient-derived P3 cell assessed as inhibition of cell growth measured after 72 hrs by CCK8 method; assay type: functional, cell-based; summary of the method: as §1
HCT-116 [7] = test: Growth inhibition of human HCT-116 cells incubated for 48 hrs by SRB assay; assay type: functional; summary of the method: as §2
U-251 [8] = test: Antiproliferative activity against human Temozolomide-resistant U-251 cells assessed as inhibition of cell growth measured after 48 hrs by MTT assay; assay type: functional, cell-based; details: U-251, 48 h
Summary of the method: (§3)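 Cells plated at 5×10³ per well 24 h before compound and grown in DMEM with 10% FBS at 37°C, 5% CO₂. After 48 h exposure, the medium was replaced with 0.5 mg/mL MTT for 3 h. Formazan was dissolved in DMSO and read at 570 nm.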

SW-620 = test: Growth inhibition of human SW-620 cells incubated for 48 hrs by SRB assay; assay type: functional; summary of the method: as §2
GL26 [9] = test: Upregulation of HSP70 expression in mouse GL26 cells incubated for 24 hrs by Western blot analysis; assay type: functional, cell-based; details: dose 0.1-3 µM
[10] = molecular target: Heat shock protein HSP 90-alpha (Homo sapiens, UniProt P07900); test: Inhibition of human recombinant HSP90alpha preincubated for 30 mins followed by FITC-GM addition and mesured after 3 hrs by fluorescence polarization assay
U-87 MG = test: Antiproliferative activity against human U-87 MG cells assessed as inhibition of cell growth measured after 72 hrs by CCK8 method; assay type: functional, cell-based, U-87MG ATCC; summary of the method: as §1
SNB-75 = test: Growth inhibition of human SNB-75 cells incubated for 48 hrs by SRB assay; assay type: functional; summary of the method: as §2
HCT-116 [11] = test: Downregulation of PD-L1 expression in human HCT-116 cells; assay type: functional, cell-based
Summary of the method: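 HCT116 cells at 3 × 10⁵ per well were treated at various concentrations with or without 20 ng/mL IFN-γ for 48 h. Cells were stained with mouse anti-PD-L1 for 1 h in PBS/0.05% BSA, then FITC goat anti-mouse for 1 h. Surface FITC mean fluorescence intensity was measured by flow cytometry.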

A 172 = test: Antiproliferative activity against human A-172 cells assessed as inhibition of cell growth measured after 72 hrs by CCK8 method; assay type: functional, cell-based; details: A 172, 72 h; summary of the method: as §1
[12] = Antiproliferative activity against mouse GL26 cells assessed as inhibition of cell growth measured after 48 hrs by MTT assay; assay type: functional, cell-based; details: GL26, 48 h; summary of the method: as §3
SF-539 = test: Growth inhibition of human SF-539 cells incubated for 48 hrs by SRB assay; assay type: functional; summary of the method: as §2
SNB-19 = test: Growth inhibition of human SNB-19 cells incubated for 48 hrs by SRB assay; assay type: functional; summary of the method: as §2
U-251 [13] = test: Downregulation of Akt phosphorylation expression at Ser 473 residues in human Temozolomide-resistant U-251 cells incubated for 24 hrs by Western blot analysis; assay type: functional, cell-based; details: dose 0.1-3 µM
NCI-H522 = test: Growth inhibition of human NCI-H522 cells incubated for 48 hrs by SRB assay; assay type: functional; summary of the method: as §2
RPMI-8226 = test: Growth inhibition of human RPMI-8226 cells incubated for 48 hrs by SRB assay; assay type: functional; summary of the method: as §2
NCI-H460 = test: Growth inhibition of human NCI-H460 cells incubated for 48 hrs by SRB assay; assay type: functional; summary of the method: as §2
A549 = test: Growth inhibition of human A549 cells incubated for 48 hrs by SRB assay; assay type: functional; summary of the method: as §2
GL26 [14] = test: Downregulation of IFN-gamma induced PD-L1 expression in mouse GL26 cells incubated for 24 hrs by flow cytometry analysis; assay type: functional, cell-based
Summary of the method: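 GL26 cells at 3.6 × 10⁵ per well were treated at various concentrations with or without 10 ng/mL IFN-γ for 24 h. Cells were stained with goat anti-PD-L1 for 1 h in PBS/0.05% BSA, then FITC donkey anti-goat for 1 h, and read by flow cytometry. MFI was normalised to the secondary-antibody-only isotype control and expressed as an MFI ratio.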

U-251 [15] = test: Upregulation of HSP70 expression in human Temozolomide-resistant U-251 cells incubated for 24 hrs by Western blot analysis; assay type: functional, cell-based; details: dose 0.1-3 µM
U-251 [16] = test: Downregulation of HER2 expression in human Temozolomide-resistant U-251 cells incubated for 24 hrs by Western blot analysis; assay type: functional, cell-based; details: dose 0.1-3 µM
GL26 [17] = test: Downregulation of HER2 expression in mouse GL26 cells incubated for 24 hrs by Western blot analysis; assay type: functional, cell-based; details: dose 0.1-3 µM
[18] = Antiproliferative activity against human U373 MG cells assessed as inhibition of cell growth measured after 72 hrs by CCK8 method; assay type: functional, cell-based, U-373MG ATCC; summary of the method: as §1
GL26 [19] = test: Downregulation of Akt phosphorylation expression at Ser 473 residues in mouse GL26 cells incubated for 24 hrs by Western blot analysis; assay type: functional, cell-based; details: dose 0.1-3 µM

C#CCN(C)CCCOc1ccc(N(CC)C(=O)c2cc(C(C)C)c(O)cc2O)cc1Cl
IC50 [1]: 1450 nM
GI50 (U-251 [2]): 370 nM
IC50 (T98G): 460 nM
IC50 [3]: 680 nM
IC50 [4]: 4580 nM
GI50 (SF-268): 1430 nM
GI50 (K562): 70 nM
inhibition in vivo at 25 mg/kg [5]: 59.8%
GI50 (SF-295): 320 nM
IC50 (LN-229): 310 nM
IC50 [6]: 2930 nM
GI50 (HCT-116 [7]): 80 nM
IC50 (U-251 [8]): 260 nM
GI50 (SW-620): 240 nM
Activity (GL26 [9]): Dose-Dependent Effect
IC50 [10]: 16 nM
IC50 (U-87 MG): 360 nM
GI50 (SNB-75): 860 nM
Activity (HCT-116 [11]): Active
IC50 (A 172): 890 nM
IC50 [12]: 490 nM
GI50 (SF-539): 310 nM
GI50 (SNB-19): 440 nM
Activity (U-251 [13]): Dose-Dependent Effect
GI50 (NCI-H522): 70 nM
GI50 (RPMI-8226): 330 nM
GI50 (NCI-H460): 50 nM
GI50 (A549): 140 nM
Activity (GL26 [14]): Dose-Dependent Effect
Activity (U-251 [15]): Dose-Dependent Effect
Activity (U-251 [16]): Dose-Dependent Effect
Activity (GL26 [17]): Dose-Dependent Effect
IC50 [18]: 890 nM
Activity (GL26 [19]): Dose-Dependent Effect
